Screening data as filed in PubChem.
KCNQ1 block: blocks the human KCNQ1 potassium channel. P51787. CHO-K1 KCNQ1, FluxOR thallium flux fluorescence; hits give high values. B-score at 10 µM. 1.3% of 310,000 active. AID 2642;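 active means compounds whose thallium flux B-score, printed positive for inhibition, exceeds three library SD while starting fluorescence stays within three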;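 further: channel opened by potassium depolarization with thallium stimulus after 20 min compound exposure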
KCNK3 inh: human KCNK3 channel inhibition, primary screen | 0.84% of 340,000 active | B-score at 10 µM | CHO-KCNK3 thallium flux, FluxOR fluorescence; hits give low values | O14649 | AID 602410;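 active means B-score under library mean minus 4 SD, starting fluorescence ratio at most library mean plus 5 SD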;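 further: more negative B-score means stronger inhibition of thallium flux through KCNK3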
Target sequence (O14649 whole entry, looked up): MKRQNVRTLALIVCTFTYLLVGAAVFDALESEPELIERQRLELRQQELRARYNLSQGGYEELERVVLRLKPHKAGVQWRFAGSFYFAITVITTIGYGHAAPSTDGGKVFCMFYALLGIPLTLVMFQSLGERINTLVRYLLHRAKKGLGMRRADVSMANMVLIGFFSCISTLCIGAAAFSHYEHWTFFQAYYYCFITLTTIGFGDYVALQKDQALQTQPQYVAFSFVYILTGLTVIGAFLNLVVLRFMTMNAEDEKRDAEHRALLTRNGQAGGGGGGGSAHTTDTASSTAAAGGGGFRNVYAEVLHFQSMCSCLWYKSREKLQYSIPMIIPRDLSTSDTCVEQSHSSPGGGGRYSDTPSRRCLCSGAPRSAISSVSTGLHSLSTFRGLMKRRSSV
Cl transport mod: KCC2 (human) Cl- transport modulation; KCC2 cells, thallium flux FluoZin-2 fluorescence; B-score of Tl+ flux slope (higher = more flux/activation; lower = inhibition) at 10 µM; 2.2% of 190,000 active; AID 1456;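 active means thallium flux slope and its plate-corrected score both differing from the plate sample mean at a set confidence after two filtering rounds, in either direction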;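 further: slope of fluorescence scaled to starting intensity during 10 to 20 s after thallium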
KCNQ1 pot: human KCNQ1 channel potentiation or activation. P51787. CHO-K1 KCNQ1, thallium flux FluxOR fluorescence; hits give high values. B-score at 10 µM. 0.35% of 310,000 active;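 active means fluorescence ratio B-score, a plate-corrected score, at least three library SD, with initial intensity B-score within 5 SD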
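System: CHO-K1 cells stably expressing KCNQ1 / Medium: assay buffer for compound exposure, DMSO matched across wells / Reagent: thallium- and potassium-containing depolarizing buffer / Compound: one concentration, matched DMSO / Incubation: 20 min compound pretreatment at room temperature / Measured by: kinetic FluxOR fluorescence, 10 s baseline plus 110 s post-stimulus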
KCNK9 block: human KCNK9 channel inhibition; HEK293 KCNK9, FluxOR thallium flux fluorescence; hits give low values; B-score at 10 µM; 1.2% of 310,000 active; AID 488922;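 active means ratio B-score over 3 SD below the library mean, with starting fluorescence within 5 SD of its mean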;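 further: negative B-score means less thallium flux so channel inhibition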
Target sequence (Q9NPC2 whole entry, looked up): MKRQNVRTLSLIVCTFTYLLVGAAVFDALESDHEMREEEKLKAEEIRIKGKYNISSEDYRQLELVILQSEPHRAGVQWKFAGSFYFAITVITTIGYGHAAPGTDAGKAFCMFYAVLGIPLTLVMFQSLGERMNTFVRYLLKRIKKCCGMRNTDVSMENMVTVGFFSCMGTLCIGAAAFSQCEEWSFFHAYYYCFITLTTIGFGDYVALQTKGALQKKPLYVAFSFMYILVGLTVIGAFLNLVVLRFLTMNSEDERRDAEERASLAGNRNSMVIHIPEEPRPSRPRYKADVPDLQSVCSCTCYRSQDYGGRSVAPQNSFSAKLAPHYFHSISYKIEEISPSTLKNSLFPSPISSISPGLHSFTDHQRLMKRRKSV
hERG protect: compounds protecting human hERG from proarrhythmic drug block. Q12809. CHO-hERG, FluxOR thallium flux, dofetilide IC70 present. activation (rescue from dofetilide block), less the hit threshold, % at 10 µM. 0.51% of 310,000 active;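 active means activation above the mean of controls blocked by dofetilide plus 5 SD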;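 further: thallium influx through hERG after potassium depolarization seen as dye fluorescence rise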
KCC2 secondary: KCC2 (human) modulation, secondary assay; shares compounds with Cl transport mod; HEK293-KCC2, thallium flux, FluoZin2 fluorescence; hits give high values; normalised thallium flux (F/F0 slope) at 10 µM; 15% of 3,700 active;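 active means thallium flux slope above the same plate's solvent-only control mean plus 3 SD; inconclusive means the two replicate wells disagree; inactive means no significant difference from solvent-only control wells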
KCC2 bumet counter: bumetanide-insensitive thallium flux in KCC2 cells with ouabain, counter-screen | AID 1714 | HEK293-KCC2 + bumetanide/ouabain, thallium flux FluoZin2; hits give high values | shares compounds with Cl transport mod | 49% of 3,700 active | normalized thallium flux at 10 µM;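 active means thallium entry rate above the same plate's blocked-transporter control wells by more than 3 SD; inconclusive means the two repeat wells disagree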;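 further: raw slope of fluorescence over initial fluorescence between 10 and 20 s after thallium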
KCC2 sec2: confirmation of human KCC2 transport modulators. shares compounds with Cl transport mod. HEK293-KCC2, thallium flux FluoZin2 fluorescence; actives lie on both sides; F/F0 rise rate, 10–20 s post-thallium. normalized thallium flux at 10 µM. 23% of 3,700 active. AID 1715;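 active means thallium flux slope more than 3 SD above or below the plate's solvent-only control mean, mostly below; inconclusive means the two repeat wells disagreed; inactive means no significant shift from solvent-only controls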
HEK293 Tl flux: counter-screen for KCC2 modulators: effect in parental HEK293 cells; shares compounds with Cl transport mod; thallium flux FluoZin2, ouabain; baseline-ratio fluorescence slope, 10–20 s after thallium; thallium flux rate (normalised fluorescence) at 10 µM; 46% of 3,700 active; AID 1716;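 active means thallium flux rate significantly above the same plate's solvent-only control wells, beyond their mean plus 3 SD; inconclusive means the two replicate wells gave conflicting results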
KCC2 retest ouab: modulates human KCC2 on retest with ouabain | shares compounds with Cl transport mod | HEK293-KCC2, thallium flux FluoZin2 fluorescence; bidirectional: low = inhibitor, high = activator | raw Tl+ flux slope (below DMSO = inhibition, above = activation) at 10 µM | 48% of 3,700 active | AID 1717;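 active means thallium flux slope beyond 3 SD from same-plate DMSO control mean in most replicates, usually higher, sometimes lower; inconclusive means repeat tests gave conflicting results; inactive means no significant difference from controls in most replicates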;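 further: slope of initial-normalized fluorescence between seconds 10 and 20 after thallium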
HEK293 Tl flux2: counter-screen for KCC2 modulators: effect in parental HEK293 cells; shares compounds with Cl transport mod; thallium flux FluoZin-2 fluorescence slope; thallium flux slope at 10 µM; 33% of 3,700 active;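 active means thallium flux slope above the same plate's solvent-control mean plus 3 SD in both duplicate wells; inconclusive means duplicate wells that disagreed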;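 further: run without ouabain in cells lacking the KCC2 cotransporter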
Numbers stand for hits; . = inactive; ? = inconclusive; / = not tested or not shown. This is a sample that favours compounds with a hit; in the whole collection about 4.1% have one here.

SMILES	KCNQ1 block	KCNK3 inh	Cl transport mod	KCNQ1 pot	KCNK9 block	hERG protect	KCC2 secondary	KCC2 bumet counter	KCC2 sec2	HEK293 Tl flux	KCC2 retest ouab	HEK293 Tl flux2
CCOc1ccc(N2CC(C(=O)Nc3cc(OCC)c(N4CCOCC4)cc3OCC)CC2=O)cc1 (stereo not drawn)	/	.	/	/	/	/	/	/	/	/	/	/
Cn1c(C(=O)NCc2cccs2)cc2c(=O)n(C)c3ccccc3c21	.	.	/	.	.	.	/	/	/	/	/	/
CCN(CC)CCCOc1ccc(C)cc1Br	.	.	/	.	.	.	.	.	.	?	.	.
O=C(c1ccccc1)N1CCN(C(=O)c2nn3c(C(F)(F)F)cc(-c4ccccc4)nc3c2Br)CC1	.	.	/	.	.	.	/	/	/	/	/	/
O=C(c1cc(COc2ccc(F)cc2Cl)on1)N1CCCC(OCc2cccnc2)C1 (stereo not drawn)	.	.	/	.	.	.	.	.	.	.	0.0145	?
COc1cccc2sc(NN)nc12	.	.	.	.	.	.	/	/	/	/	/	/
COc1cc(OC)c(C2=NOC(C(=O)NCCc3ccccc3)C2)cc1Cl (stereo not drawn)	.	.	/	.	.	.	.	.	0.026	.	?	.
CNC(=S)Nc1cc(Cl)ccc1Oc1ccccc1	.	.	.	.	.	.	/	/	/	/	/	/
O=C(NNC(=S)NC(=O)C12CC3CC(CC(C3)C1)C2)c1ccncc1	.	.	/	.	.	.	0.017	0.038	.	0.02	.	0.013
O=c1[nH]c2ccc(S(=O)(=O)N3CCN(c4ccccc4F)CC3)cc2s1	.	.	-4.76	.	.	.	.	.	0.0241	.	0.0129	.
Cn1cc(S(=O)(=O)N2CCc3ccccc3C2)c(=O)n(C)c1=O	.	.	-3.45	.	.	.	.	?	.	.	.	.
O=S(=O)(NC1CCN(Cc2ccccc2)CC1)c1ccc2ccccc2c1	.	.	.	.	.	.	/	/	/	/	/	/
CCC(=O)c1cc(F)c(N2CCN(C(=O)Cc3ccccc3)CC2)cc1C	.	.	-2.9	.	.	.	.	.	.	.	0.018	?
CC(C)c1nnc(NC(=O)c2c(O)c3cccc4c3n(c2=O)CCC4)s1	.	.	/	.	.	.	.	0.009	.	.	0.017	.
CN1CCC(OC(c2ccccc2)c2ccccc2)CC1	.	.	4.67	.	.	.	.	.	.	?	.	.
S=c1[nH]nc(CSCCOc2ccc(Cl)cc2Cl)o1	.	.	162	.	.	.	.	0.0565	?	0.0331	0.0559	.
CCc1c(O)nc(SCC(=O)Nc2ccc(C)cc2)n(C2CCCCC2)c1=O	.	.	/	.	.	.	.	.	.	.	0.016	.
Cc1noc(/C=C/c2ccco2)c1S(=O)(=O)N1CCC(C(=O)N2CCc3ccccc3C2)CC1	.	.	.	.	.	.	.	.	0.0264	.	?	.
OC[C@@H](O)[C@@H](O)[C@H](O)[C@H](O)CO	.	.	/	.	.	.	/	/	/	/	/	/
COCCNC(=S)N/N=C(\C)c1ccc(Cl)c(Cl)c1	.	.	6.62	.	.	.	?	0.0319	.	?	0.0295	?
COc1ccc(C(=O)COC(=O)c2sccc2C)cc1OC	/	.	/	/	/	/	/	/	/	/	/	/
CCOC(=O)Cc1csc(NC(=S)NC(=O)c2cc(OC)c(OC)c(OC)c2)n1	.	.	6.9	.	.	.	.	0.016	.	0.0098	.	.
CCN(CC)c1ccc(S(=O)(=O)N2CCCCC2)cc1NC(=O)CSCc1c(C)noc1C	/	.	/	/	/	/	/	/	/	/	/	/
COc1ccccc1C(CNC(=O)c1cccc(S(=O)(=O)Nc2ccc(F)cc2)c1)N1CCCC1 (stereo not drawn)	/	.	/	/	/	/	/	/	/	/	/	/
COc1ccc(N(C(=O)c2snc(C(N)=O)c2N)C(C(=O)NC2CCCCC2)c2ccc(C)o2)cc1 (stereo not drawn)	.	.	/	.	.	.	/	/	/	/	/	/
SMILES	KCNQ1 block	KCNK3 inh	Cl transport mod	KCNQ1 pot	KCNK9 block	hERG protect	KCC2 secondary	KCC2 bumet counter	KCC2 sec2	HEK293 Tl flux	KCC2 retest ouab	HEK293 Tl flux2
Cc1cccc(-c2nc(C#N)c(N3CCCCC3)o2)c1	.	.	/	.	.	.	/	/	/	/	/	/
N#Cc1nc(-c2cccs2)oc1N1CCN(Cc2ccccc2)CC1	.	.	/	.	.	.	.	?	0.0228	.	.	.
O=C(N/N=C1\CCCc2ccccc21)c1cccc(Br)c1	.	.	5.93	.	.	.	?	0.0224	.	0.0109	?	?
COc1ccc(CNC(=O)CN2C(=O)NC(c3ccccc3)(c3ccccc3)C2=O)cc1	/	.	/	/	/	/	/	/	/	/	/	/
Oc1ccc(COCc2ccccc2)c2cccnc12	.	.	3.3	.	.	.	.	0.028	.	0.013	?	.
Cn1cnc([N+](=O)[O-])c1NCc1ccccc1	.	.	-4	.	.	.	.	.	0.024	.	?	.
Cc1oc(-c2cc(F)ccc2F)nc1CN1CCN(c2cnccn2)CC1	.	.	-5	.	.	.	.	.	.	.	.	?
Cc1ccc(S(=O)(=O)N2CCCC2C(=O)NCc2ccccc2Cl)cc1 (stereo not drawn)	.	.	/	.	.	.	/	/	/	/	/	/
Cc1ccc(C(=O)NC(=S)N2CCN(C)CC2)cc1	.	.	.	.	.	.	/	/	/	/	/	/
COc1cc(/C=C2\SC(=S)N(NS(=O)(=O)c3ccc(C)cc3)C2=O)ccc1O	.	.	-4.9	.	.	.	.	-0.0052	0.018	0.0044	0.0057	?
COc1cccc(CNC(=O)[C@@H](C)N2C(=O)N3CCc4c([nH]c5ccc(OC)cc45)C3(C)C2=O)c1 (stereo partly drawn)	.	.	/	.	.	.	/	/	/	/	/	/
COc1ccc(-n2c(=S)[nH]c3cc(C(=O)O)ccc3c2=O)cc1	.	.	.	.	.	.	/	/	/	/	/	/
